Screening results deposited in PubChem BioAssay by The Scripps Research Institute Molecular Screening Center.
The list is not random: actives were taken first. Their share in the collection is about 0.74%.
ASAP1 GAP inh – blocks human ASAP1-stimulated Arf1 GTP hydrolysis | inhibition, % at 16.5 µM | Q9ULH1 | GDP FP detection | AID 624377 | 0.19% of 360,000 active; in the data active = inhibition above about 25%;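 note: 0% = vehicle with enzyme and substrate and 100% = no enzyme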
DDE Tn6 FP inh – DD(E)-Tn6 binding inhibition, primary FP screen | P02675 | Fibrin DD(E) TRITC-Tn6 fluorescence polarization displacement | inhibition, % at 8.3 µM | 0.21% of 370,000 active | AID 720509;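 active = inhibition above a per-campaign cutoff: mean of compounds within control limits plus 3 SD, cut at about 15% in these data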;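 note: 0% = median of all compound wells on the plate and 100% = blocking peptide control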
Target sequence (P02675 whole entry, looked up): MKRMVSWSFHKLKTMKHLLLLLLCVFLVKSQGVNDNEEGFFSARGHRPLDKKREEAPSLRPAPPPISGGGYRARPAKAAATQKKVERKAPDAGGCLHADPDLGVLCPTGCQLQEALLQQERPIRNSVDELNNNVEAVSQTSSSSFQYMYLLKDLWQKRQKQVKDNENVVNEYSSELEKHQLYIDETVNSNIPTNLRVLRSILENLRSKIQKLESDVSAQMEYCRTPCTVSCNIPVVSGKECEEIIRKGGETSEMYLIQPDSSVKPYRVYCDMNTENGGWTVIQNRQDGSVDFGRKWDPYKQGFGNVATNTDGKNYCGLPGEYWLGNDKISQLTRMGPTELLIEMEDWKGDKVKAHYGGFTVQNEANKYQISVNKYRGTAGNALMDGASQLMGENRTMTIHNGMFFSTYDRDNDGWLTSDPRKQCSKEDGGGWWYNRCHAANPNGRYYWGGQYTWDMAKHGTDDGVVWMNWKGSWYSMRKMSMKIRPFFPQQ
DDE Tn7 FP inh – inhibitors of Tn7 peptide binding to human fibrin DD(E); 0.13% of 370,000 active; inhibition, % at 8.3 µM; P02675; FP displacement of FITC-Tn7 peptide from fibrin DD(E); 0% = median of compound wells per plate;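 active = inhibition above the mean of compounds falling within the control limits plus 3 SD of them, cut at about 14% in these data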;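 note: 0% = plate median of compound wells and 100% = 10 µM Aha-Tn7 peptide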
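system = human fibrin DD(E) protein | quantity = DD(E) 2 µM final | medium = Tris/NaCl/CaCl2 buffer, pH 7.8 | also added = labelled Tn7 tracer, 0.1 µM | compound dosing = single point at 8.3 µM | timing = compound with protein 10 min, then 3 h after probe, room temperature | signal = FP measurement | benchmarks = Aha-Tn7 high control | repeats = one replicate per compound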
ARFGAP1 inh – rat ARFGAP1 inhibition; Q62848; Arfgap1-stimulated ARF1 GTP hydrolysis, GDP FP detection; inhibition, % at 16.5 µM; 0.26% of 360,000 active;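 active = inhibition above a per-plate limit, mean inhibition of low control wells plus 3 SD, cut at about 25% in these data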;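 note: 0% = DMSO wells with enzyme and 100% = wells lacking Arfgap1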
Target sequence (Q62848 1-136 limits assumed): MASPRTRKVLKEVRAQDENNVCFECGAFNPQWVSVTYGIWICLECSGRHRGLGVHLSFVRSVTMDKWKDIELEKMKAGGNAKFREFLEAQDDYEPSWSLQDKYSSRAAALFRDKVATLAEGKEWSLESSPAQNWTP
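system = rat Arfgap1 catalytic domain, aa 1-136 | technique = FP, GDP Alexa 633 tracer displaced from anti-GDP antibody, 620/688 nm | compound = one concentration, 16.5 µM, DMSO 1.26% | medium = HEPES-based buffer, pH 7.5 | timing = compound-enzyme preincubation 20 min, reaction 120 min, detection 60 min, 25 °C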
ARFGAP1 inh conf – rat ARFGAP1 inhibition, confirmed; AID 651608; inhibition, % at 16.5 µM; 30% of 890 active; shares compounds with ARFGAP1 inh; ARFGAP1-stimulated ARF1 GTP hydrolysis, GDP tracer FP;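 active = average inhibition over triplicates above the hit cutoff set in the earlier primary screen, cut at about 25% in these data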;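 note: 0% = Arfgap1 plus ARF1-GTP with DMSO and 100% = wells lacking Arfgap1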
* = called active by the depositor; . = no result shown.

SMILES	ASAP1 GAP inh	DDE Tn6 FP inh	DDE Tn7 FP inh	ARFGAP1 inh	ARFGAP1 inh conf
CC(=O)c1ccc(NC(=O)c2ccc(S(=O)(=O)N3CCCC3)cc2)cc1	5.4	-3.4	-4.7	-0.9	.
CCn1c(CSc2nc3ccccc3s2)nnc1SCC(=O)c1ccc(O)c(O)c1	-8.2	-11.3	-2.2	31.5*	-0.9
CCn1nc(NC(=O)c2cccnc2)c2cc3ccccc3nc21	8.6	1.3	4.3	26.7*	7.9
O=C(CCc1c[nH]c2ccccc12)Nc1ccc(Nc2cccnc2)cc1	6.2	-6.0	2.5	1.6	.
COc1ccccc1NC(=O)CSc1nc(=O)n2cc(C)ccc2n1	0.3	2.6	4.7	31.2*	22.7
CCNc1nc(NCc2ccccc2)nc(SCC(N)=O)n1	-6.8	-3.5	5.3	-0.9	.
CCOC(=O)C1=C(Nc2ccc(Br)cc2)C(=O)N(CC)C1	2.2	5.2	-0.9	-6.5	.
O=[N+]([O-])c1ccc2[nH]c3nc4ccccc4nc3c2c1	8.1	-4.5	6.7	26.4*	37.5*
CN(Cc1ccccc1)C(=O)c1nc[nH]c1C(=O)N(C)Cc1ccccc1	4.3	9.5	0.9	26.5*	-3.6
C=CCN=C1NC(c2cccc(Cl)c2)C(C(=O)OC)=C(C)N1Cc1cccc(C(F)(F)F)c1 (centres undefined)	-6.6	-7.1	-11.2	-0.3	.
CC(C)CCC(CCNCc1ccccn1)c1ccc(Cl)cc1 (centres undefined)	4.3	-1.7	-6.1	30.9*	-9.0
Cc1c(C(=O)NN)nn(-c2ccc(Cl)cc2)c(=O)c1C#N	6.7	0.7	11.3	24.6*	-1.1
O=C(CNC(=O)c1ccc(Br)o1)Nc1cccc(-c2cnc3ccccc3n2)c1	-6.4	2.5	-1.5	25.1*	4.2
CCOc1ccc2oc(C(=O)OCC(=O)N3CCCC(C)C3)c(C)c2c1 (centres undefined)	18.9	4.8	8.7	33.3*	33.3*
COc1ccccc1Cc1c(C2CCCCC2)nc2c(C)cc(Br)cn12	-0.8	0.8	6.0	9.0	.
Cc1nnc2ccc(-c3cccc(NC(=O)c4ccc(Cl)nc4)c3)nn12	9.3	0.5	-1.3	26.7*	1.6
CCCCNC(=O)C1CCCN1C(=O)Nc1ccc2c(c1)OCO2 (centres undefined)	.	7.2	2.3	.	.
C=CCN1C[C@H](COC(=O)CSc2ccccc2)Oc2cccc(F)c2S1(=O)=O	-7.8	-2.2	1.6	-4.4	.
Cc1ccc2nc(SCC(=O)Nc3cccc(F)c3)nc(=O)n2c1	31.8*	3.0	-3.2	54.4*	47.3*
COc1ccc(C2C(C(=O)N3CCOCC3)=C(C)NC3=C2C(=O)CC(C)(C)C3)cc1O (centres undefined)	2.1	-0.3	-9.2	3.9	.
C[C@@H]1ON(C)[C@H]2C[C@H]3c4[nH]c5c(-c6ccc7c(c6)OCO7)cccc5c4CCN3C(=O)[C@@H]12	14.7	-2.4	-4.3	-1.1	.
Oc1ccc(C=NNc2nc3ccccc3s2)c(O)c1	-3.3	-11.7	-8.5	30.1*	11.2
Fc1ccc(Nc2ccnc(Nc3ccc(F)cc3)n2)cc1	6.9	-10.1	-1.0	24.7*	24.0
COc1cc2c(c3c1c(=O)c1cccc(F)c1n3C)C=CC(C)(C)O2	-5.8	-1.6	2.7	3.4	.
Cc1ccc2nc(SCC(=O)c3ccc(Cl)cc3)nc(=O)n2c1	15.7	-1.5	-6.8	26.6*	49.9*
SMILES	ASAP1 GAP inh	DDE Tn6 FP inh	DDE Tn7 FP inh	ARFGAP1 inh	ARFGAP1 inh conf
COc1ccccc1NC(=O)COC(=O)c1cnc(C)cn1	-10.2	3.1	7.0	-0.2	.
O=S(=O)(NCc1ccccc1)c1cc(Br)ccc1Br	1.1	0.5	-3.7	-5.1	.
Cc1cc(C)c2nc(C)cc(N/N=C/c3ccc(O)cc3)c2c1	12.2	-15.4	-7.8	26.1*	40.0*
Nc1ncnc(Nc2ccc(F)cc2)n1	1.2	7.9	-4.2	1.2	.
COC1OC(COCc2ccccc2)C2OC(C)(C)OC2C1O (centres undefined)	6.0	-9.2	-3.4	-11.2	.
C[C@H](CO)N1C[C@H](C)[C@@H](CN(C)S(=O)(=O)c2cn(C)cn2)OCc2cnnn2CCCC1=O	-0.7	0.3	-3.2	50.9*	-1.4
CCOc1cc2nc(-c3ccc(OC)c(OC)c3)nc(N3CCOCC3)c2cc1OC	1.5	-5.9	-3.0	26.2*	14.2
COc1ccc([N+](=O)[O-])cc1CN1CCN(c2ncc(Cc3ccccc3)cn2)CC1	-4.1	-1.8	8.2	26.2*	-2.0
O=C(COC(=O)CNC(=O)c1ccc(Cl)cc1Cl)NC1CCCCC1	-0.5	-4.9	8.0	27.4*	1.4
CC(=O)C1=C(C)N(CC(C)C)C(=S)NC1c1cccc(Cl)c1 (centres undefined)	-1.8	4.9	-1.9	-4.0	.
C=CCN=C1NC(c2ccc(C(F)(F)F)cc2)C(C(=O)OC)=C(C)N1Cc1ccccc1C(F)(F)F (centres undefined)	1.6	-1.6	-1.4	18.1	.
Cc1ccc2nc(SCC(=O)Nc3cccc(Cl)c3)nc(=O)n2c1	16.9	0.1	5.1	31.4*	50.4*
CC(C)(C)OC(=O)N1CCC[C@H]1C(=O)NCC1CCC(C(=O)O)CC1 (some centres undefined)	5.0	1.5	-1.3	26.3*	-0.6
C/C(=N\N1C(=O)c2ccccc2NC1c1ccccc1)c1ccccc1O (centres undefined)	-6.8	1.2	3.2	27.0*	-1.5
Cc1ccccc1Cn1cc(COC(=O)NCCc2ccccc2)nn1	.	-3.1	-0.5	.	.
COC(=O)C1=C(C)N(Cc2ccc(F)cc2)C(=S)NC1c1ccc(F)cc1 (centres undefined)	-11.3	11.6	-0.8	3.0	.
CCOC(=O)c1ccc(Nc2cc(C)nc(-c3ccccc3)n2)cc1	19.2	7.3	-5.1	27.0*	15.4
C/C(=N\N1C(=O)c2ccccc2NC1c1ccco1)c1ccccc1O (centres undefined)	10.9	1.3	-1.6	-3.1	.
O=C1Cc2ccccc2C(=O)N1	35.5*	8.9	-1.3	25.5*	28.3*
COc1cccc(/C=N/NC(=O)c2ccc(-c3ccccc3)cc2)c1O	-2.6	4.2	1.2	36.7*	30.3*
CCOC(=O)N1CCN(C(=O)CSc2nc(=O)n3cc(C)ccc3n2)CC1	19.6	-0.7	-0.2	40.4*	38.3*
CC1CCc2nn(CC(=O)Nc3c(F)cc(F)cc3Br)cc2C1 (centres undefined)	-8.9	6.7	0.8	-6.3	.
CCN(CC)C(=O)CC[C@H]1CC[C@]2(CCCN(c3ccccc3)C2)O1	.	-2.7	-3.8	.	.
Cc1cc(N2CCN(C(=O)OC(C)(C)C)C[C@@H]2C)ccc1N1CCN(Cc2ccccc2)[C@H](C)C1	10.0	1.3	1.5	-3.4	.
CSc1ccc(-c2cnc(N3CCC(C(N)=O)CC3)s2)cc1	.	-2.5	3.4	.	.
